Test results reported in ChEMBL document CHEMBL3875168, “Synthesis and apoptosis inducing studies of triazole linked 3-benzylidene isatin derivatives” (Eur J Med Chem, 2016).

How the values were obtained:
[1] = Cytotoxicity against human A549 cells assessed as cell growth inhibition after 48 hrs by MTT assay; type: functional, cell-based; conditions: A549, 48 h
Outline: (§1)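 Cell lines (NCCS) grown in DMEM or RPMI with 10% FBS and antibiotic-antimycotic at 37 °C, 5% CO2, 90% humidity. Cells seeded at 3-5×10^3 per well, treated 48 h with serial dilutions in medium beside vehicle control. Medium replaced with MTT (0.5 mg/mL) for 4 h, absorbance read at 570 nm. IC50 taken from concentration-response curves; sunitinib served as reference.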

[2] = Cytotoxicity against human BT549 cells assessed as cell growth inhibition after 48 hrs by MTT assay; type: functional, cell-based; conditions: BT-549, 48 h; outline: as §1
[3] = Cytotoxicity against human DU145 cells assessed as cell growth inhibition after 48 hrs by MTT assay; type: functional, cell-based; conditions: DU-145, 48 h; outline: as §1
[4] = Cytotoxicity against human PC3 cells assessed as cell growth inhibition after 48 hrs by MTT assay; type: functional, cell-based; conditions: PC-3, 48 h; outline: as §1
[5] = Cytotoxicity against human HeLa cells assessed as cell growth inhibition after 48 hrs by MTT assay; type: functional, cell-based; outline: as §1
[6] = Cytotoxicity against human MDA-MB-231 cells assessed as cell growth inhibition after 48 hrs by MTT assay; type: functional, cell-based; conditions: MDA-MB-231, 48 h; outline: as §1
[7] = Cytotoxicity against human RWPE1 cells assessed as cell growth inhibition after 48 hrs by MTT assay; type: toxicity, cell-based, RWPE-1

O=C1Nc2cc(Br)ccc2/C1=C\c1cccc(OCc2cn(Cc3ccccc3)nn2)c1 gave an IC50 [1] of 9.6 µM, an IC50 [2] greater than 50 µM and an IC50 [3] of 5.7 µM. The IC50 [4] was greater than 50 µM.
In the case of O=C1Nc2ccccc2/C1=C\c1cccc(OCc2cn(Cc3ccccc3)nn2)c1, the IC50 [1] is reported as greater than 50 µM, the IC50 [2] is reported as greater than 50 µM and the IC50 [3] is reported as 31.7 µM. For the same compound, the IC50 [5] was 32.3 µM and the IC50 [4] was 29.5 µM.
With O=Cc1cccc(OCc2cn(Cc3ccccc3)nn2)c1 the IC50 [6] was greater than 50 µM, the IC50 [1] was greater than 50 µM and the IC50 [2] was greater than 50 µM. For the same compound, the IC50 [3] was greater than 50 µM, the IC50 [5] was greater than 50 µM and the IC50 [4] was greater than 50 µM.
O=C1Nc2ccc(C(=O)c3ccccc3)cc2/C1=C\c1cccc(OCc2cn(Cc3ccccc3)nn2)c1 showed an IC50 [6] greater than 50 µM, an IC50 [1] greater than 50 µM and an IC50 [2] greater than 50 µM. For the same compound, the IC50 [3] was greater than 50 µM, the IC50 [5] was greater than 50 µM and the IC50 [4] was greater than 50 µM.
For O=C1Nc2ccc(C(c3ccccc3)c3ccccc3)cc2/C1=C\c1cccc(OCc2cn(Cc3ccccc3)nn2)c1, the IC50 [6] was greater than 50 µM, the IC50 [1] was greater than 50 µM and the IC50 [2] was greater than 50 µM. It also gave an IC50 [3] greater than 50 µM, an IC50 [5] greater than 50 µM and an IC50 [4] greater than 50 µM.
With O=C1Nc2ccc([N+](=O)[O-])cc2/C1=C\c1cccc(OCc2cn(Cc3ccccc3)nn2)c1 the IC50 [6] was greater than 50 µM, the IC50 [1] was greater than 50 µM and the IC50 [2] was greater than 50 µM. The IC50 [5] was greater than 50 µM and the IC50 [4] was greater than 50 µM.
O=C1Nc2ccc(F)cc2/C1=C\c1cccc(OCc2cn(Cc3ccccc3)nn2)c1 showed an IC50 [6] greater than 50 µM, an IC50 [1] greater than 50 µM and an IC50 [2] greater than 50 µM. It also gave an IC50 [5] greater than 50 µM and an IC50 [4] greater than 50 µM.
Compound Cc1ccc(C(C#Cc2ccccc2)c2ccc3c(c2)/C(=C/c2cccc(OCc4cn(Cc5ccccc5)nn4)c2)C(=O)N3)cc1 (centres undefined) has an IC50 [6] greater than 50 µM, an IC50 [1] greater than 50 µM and an IC50 [2] greater than 50 µM. The IC50 [3] was greater than 50 µM, the IC50 [5] was greater than 50 µM and the IC50 [4] was greater than 50 µM.
In the case of O=C1Nc2cc(Cl)ccc2/C1=C\c1cccc(OCc2cn(Cc3ccccc3)nn2)c1, the IC50 [6] is reported as greater than 50 µM, the IC50 [1] is reported as greater than 50 µM and the IC50 [2] is reported as greater than 50 µM. The IC50 [3] was 20.1 µM, the IC50 [5] was greater than 50 µM and the IC50 [4] was greater than 50 µM.
CCN(CC)CCNC(=O)c1c(C)[nH]c(/C=C2\C(=O)Nc3ccc(F)cc32)c1C [SUNITINIB] gave an IC50 [6] of 7.4 µM, an IC50 at 48 h [7] of 25.2 µM and an IC50 [3] of 16.3 µM. The IC50 [5] was 10.4 µM and the IC50 [4] was 12.6 µM.
Compound O=C1Nc2ccc(Br)cc2/C1=C/c1cccc(OCc2cn(Cc3ccccc3)nn2)c1 has an IC50 [6] greater than 50 µM, an IC50 [1] greater than 50 µM and an IC50 [2] greater than 50 µM. For the same compound, the IC50 [3] was 35.1 µM, the IC50 [5] was greater than 50 µM and the IC50 [4] was greater than 50 µM.
Compound COc1cc(Cn2cc(COc3cccc(/C=C4\C(=O)Nc5ccccc54)c3)nn2)cc(OC)c1 has an IC50 [6] greater than 50 µM, an IC50 [1] of 43.3 µM and an IC50 [2] greater than 50 µM. It also gave an IC50 [5] of 33.8 µM and an IC50 [4] of 31.7 µM.
For O=C1Nc2ccccc2/C1=C/c1cccc(OCc2cn(Cc3ccccc3)nn2)c1, the IC50 [1] was 31.5 µM, the IC50 [2] was greater than 50 µM and the IC50 [4] was 34.5 µM.
Work on COc1ccc(Cc2ccc3c(c2)/C(=C/c2cccc(OCc4cn(Cc5ccccc5)nn4)c2)C(=O)N3)cc1 yielded an IC50 [6] of 20.4 µM, an IC50 [1] of 30.5 µM and an IC50 [2] of 36 µM. The IC50 [3] was 6.7 µM, the IC50 [5] was 7.7 µM and the IC50 [4] was greater than 50 µM.
For COc1cc(Cn2cc(COc3cccc(/C=C4/C(=O)Nc5ccccc54)c3)nn2)cc(OC)c1, the IC50 [6] was 11.7 µM, the IC50 [1] was 26.7 µM and the IC50 [3] was 25.6 µM. It also gave an IC50 [5] of 22 µM and an IC50 [4] of 37.1 µM.
Compound CC(=O)c1ccc2c(c1)/C(=C\c1cccc(OCc3cn(Cc4ccccc4)nn3)c1)C(=O)N2 has an IC50 [6] greater than 50 µM, an IC50 [1] greater than 50 µM and an IC50 [2] greater than 50 µM. The IC50 [3] was greater than 50 µM, the IC50 [5] was greater than 50 µM and the IC50 [4] was greater than 50 µM.
O=C1Nc2ccc(Cl)cc2/C1=C/c1cccc(OCc2cn(Cc3ccccc3)nn2)c1 showed an IC50 [1] greater than 50 µM, an IC50 [3] of 24.2 µM and an IC50 [4] greater than 50 µM.
For COc1ccc(Cc2ccc3c(c2)/C(=C\c2cccc(OCc4cn(Cc5ccccc5)nn4)c2)C(=O)N3)cc1, the IC50 [6] was greater than 50 µM, the IC50 [1] was greater than 50 µM and the IC50 [2] was greater than 50 µM. The IC50 [3] was greater than 50 µM and the IC50 [4] was 32.2 µM.
In the case of Cc1ccc(C(C#Cc2ccccc2)c2ccc3c(c2)/C(=C\c2cccc(OCc4cn(Cc5ccccc5)nn4)c2)C(=O)N3)cc1 (centres undefined), the IC50 [1] is reported as 36.6 µM, the IC50 [2] is reported as greater than 50 µM and the IC50 [3] is reported as 28.9 µM. The IC50 [5] was 32.8 µM and the IC50 [4] was greater than 50 µM.
Work on CC(=O)c1ccc2c(c1)/C(=C/c1cccc(OCc3cn(Cc4ccccc4)nn3)c1)C(=O)N2 yielded an IC50 [6] greater than 50 µM, an IC50 [1] of 36.3 µM and an IC50 [2] greater than 50 µM. It also gave an IC50 [3] greater than 50 µM, an IC50 [5] greater than 50 µM and an IC50 [4] greater than 50 µM.
